The results in this text go back to the EternaBench riboswitch data.

The test system of the series is MS2 coat protein. Nature of the series: apparent Kd, MS2 coat protein; higher = weaker binding; RNA-MaP array; FMN 200 µM where present. In a few lines:
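Two titrations, one without ligand and one with constant ligand, were run with SNAP-549-labelled MS2 coat protein from 0.7 or 1.5 nM, doubling to 3 µM. The targets were designs transcribed by stalled E. coli RNA polymerase on Illumina sequencing-chip clusters, in 100 mM Tris-HCl pH 7.5, 80 mM KCl, 4 mM MgCl2, BSA, DTT, yeast tRNA and Tween-20. The apparent Kd is the median of filtered per-cluster binding-curve fits, with green signal normalised to red-channel RNA signal and control-cluster median Fmax.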

Where [1] appears, read: designed as: OFF switch for flavin mononucleotide, no ligand.
Setting [2] is: ligand present: flavin mononucleotide, designed as: OFF switch for flavin mononucleotide.
The mark [3] stands for this setting: designed as: ON switch for flavin mononucleotide, no ligand.
Where [4] appears, read: ligand present: flavin mononucleotide, designed as: ON switch for flavin mononucleotide.

The term apparent Kd denotes a dissociation constant that holds for the conditions of the assay. For “AAGUCGCUAGGAGGAUAUACAUGAUCUCACACAUGUACCGCUCACGCCACAUGAGGAUCACCCAUGUAGAAGGCCUAGAGAGGU”, the “apparent Kd” value by setting is: under setting [1], 23.4 nM; under setting [2], 62.4 nM.
The matching figures for “GAAUGUAAAGAGAAGGGCUACUGGUUGAAACCUGCGGCCUCUGGAACAUGAGGAUCACCCAUGUAGCAGGAUAUCUUUGCGUCA”: 192 nM and 29.5 nM.
In the case of “CUACGAGCGCCACAGGAUAUACUGAGACUCACAUGAGGAUCACCCAUGUCCAAUUCUCCCAAAUAGUAGAAGGGUGACGCGCUCG”, the “apparent Kd” value runs as follows: under setting [3], 699 nM; under setting [4], 53.3 nM.
As for “GGUAGAGAGCAGGAUAUCUUGGGUAAGUAUCGUAGAGAAGGGCUCACAUGAGGAUCACCCAUGUGGUCCUAGAU”, the “apparent Kd” value turned out to be 12.1 nM under setting [1] and 24.8 nM under setting [2].
In the case of “UAUAUGUCAGGAUAUCGCAACUGCGCGCGCAAGAAUCAUAACGAGAAGGGACAUGAGGAUCACCCAUGUACACU”, the “apparent Kd” value under setting [1] stood at 18.6 nM and the “apparent Kd” value under setting [2] turned out to be 25.7 nM.
On to “GCCAUCACAUGAGGAUAUGGCACCGUUUCGGUGCCAGAAGGCAUGUCAUAAGACAUGAGGAUCACCCAUGUAGUUAAGAUGGCA”, for which the “apparent Kd” value under setting [4] worked out at 55.4 nM.
As to “UUCAGCUCGUCAGGAUAUACGUCACUGCUUCGGCAGUGUGGUAAGAUCACAUGAGGAUCACCCAUGUAGAAGGGACGAGCUGAG”, the “apparent Kd” value under setting [1] worked out at 12.3 nM and the “apparent Kd” value under setting [2] was found to be 312 nM.
The matching figures for “GUCACUAGAGGAUAUACAAUGGUAUAUGAUCCUAGAGACAUACAUGAGGAUCACCCAUGUAGAAGGCUAGUAAU”: 81.7 nM and 46.6 nM.
Consider “GUAGCAUACCGAGGAUAUUCCGGGCAUAAAUAAACAUGAGGAUCACCCAUGUGGCGAAAGCCUAGGGAGAAGGCGGAAUGCUAC”, for which the “apparent Kd” value is, setting by setting: under setting [3], 15.2 nM; under setting [4], 13.6 nM.
For “UCAUGAUAUGUAGGAUAUCACAUUUAUUGAUUAAUAUAUGAAUAUAGAAUUUGAGAAGGACAUUUACAUGAGGAUCACCCAUGU”, the “apparent Kd” value under setting [1] came to 15.8 nM and the “apparent Kd” value under setting [2] came out at 16.7 nM.
The matching figures for “AGAUCAUCAGGAUAUACAUGGGUGAAAAAAGUAUAUCCACUACAUGAGGAUCACCCAUGUAGAAGGGAUGAUCA”: 17.3 nM and 15.1 nM.
Turning to “CUUUAAGUCGAGAAGGACAUGAGGAUCACCCAUGUAGGAUAUCGAUUAGCUUGCAUCCCGAGCCGCAUCGGUGUGACUGGUGGG”, the “apparent Kd” value under setting [3] was determined as 36.5 nM and the “apparent Kd” value under setting [4] stood at 7.83 nM.
The matching figures for “UGGUACAUGGGAGGAUAUCCUCAAGAGACAUGAGGAUCACCCAUGUAUUAUAUGCCUCUUGGCAUGGAGAAGGCCCAUGUACCU”: 56.2 nM and 55.4 nM.
Consider “GUAGAGUAGUGAGGAUAUACGAGUUCGAUAGAACGGCGAUCCAUUAAUACAUGAGGAUCACCCAUGUAGAAGGCACUUCUCUAC”, for which the “apparent Kd” value turned out to be 6.4 nM under setting [1] and 69.3 nM under setting [2].
The matching figures for “UGGGUUACAGGAUAUACAUGAGGAUCACCCAUGUCAUGUUUCGUGGCGGAUAGCUCGAGUAGAAGGGUGCAUCC”: 50 nM and 60.4 nM.
Turning to “AGUUAGAUAGCGAUAUGAUCGAGAGAUCAUGUCGCUAAAUUUAGAAGGACAUGAGGAUCACCCAUGUAGGAUAUGGGUAUAGAA”, the “apparent Kd” value is, setting by setting: under setting [3], 367 nM; under setting [4], 128 nM.
For “AAUUAUUUACAGAAGGAGUAUGAUAAUGUUUUACUAGGAUAUGUAUACAUGAGGAUCACCCAUGUUAUUGUAGGUUUUUUAUGU”, the “apparent Kd” value runs as follows: under setting [1], 12.7 nM; under setting [2], 9.65 nM.
On to “GUAGCAUACCGAGGAUAUUCAGGGCUUAUAUAAACAUGAGGAUCACCCAUGUGGCGAAAGCCUAGGGAGAAGGCGGAAUGCUAC”, for which the “apparent Kd” value runs as follows: under setting [3], 14.9 nM; under setting [4], 13.1 nM.
In the case of “GGAUGAGAAACUCAUCCAAAUCGAACAUGAGGAUCACCCAUGUAGGAUAUGCUACUCAAAGAGUAGCAGAAGGACAUGUGCUUU”, the “apparent Kd” value under setting [1] was 35 nM and the “apparent Kd” value under setting [2] was 232 nM.
Consider “AAUUAGGUCACAGGAUAUACAUCAUCCAUAGCUGUAGAAGGGUGUCAAAAUAAUAUCUGACAUGAGGAUCACCCAUGUUUCCAC”, for which the “apparent Kd” value was determined as 25 nM under setting [3] and 14.5 nM under setting [4].
The matching figures for “ACAUGAGGAUCACCCAUGUAGAAGGAGAGGGCAGAAUUUACGCAGGAUAUGCAUUUUUGGGAAAAGUAGAAGGGUGAGGGCGGA”: 36.4 nM and 25.2 nM.
Consider “CCAUAUAGGUAGGAUAUCGAUUUUAAUUAAUAUCGAGAAGGGUCAACAUGAGGAUCACCCAUGUCAGCAUGUAC”, for which the “apparent Kd” value is, setting by setting: under setting [1], 80.4 nM; under setting [2], 75.5 nM.
Turning to “UCCAACAUGAGGAUCACCCAUGUACAGGAUAUUAGAUCAGCUCAGCGCGUCCGUCAAGAUAUUUCUAAGAAGGGUACUGGGUAC”, the “apparent Kd” value came to 20.2 nM under setting [1] and 33.1 nM under setting [2].
The matching figures for “AGAUCACAUGAGGAUCACCCAUGUGAGGAUAUGAUACUAUGUACUUCGGUACAUAGUAUCAGAAGGCGCGUGAA”: 29.8 nM and 42.2 nM.
The matching figures for “CAGUACUGAGGAUAUACAUGAGGAUCACCCAUGUGUUGCAGCUAGGAAACUAGCAAAAGUAGAAGGCAGUACUG”: 10.7 nM and 21 nM.
The matching figures for “AACUAAGUAUUAAUGGUGUCUGACAGAAGGCAAUAGGUUGUGACCGACAUGAGGAUCACCCAUGUUGAGGAUAUGUCUAGCUAC”: 44.7 nM and 308 nM.
As to “UAAAUUAACAAGAAGGCUAACAUGAGGAUCACCCAUGUUGUACAUGGAUAUAGAGGAUAUUGAUAAUAAUUUUUUAUCAUAAUU”, the “apparent Kd” value by setting is: under setting [1], 17.6 nM; under setting [2], 16.5 nM.
Consider “GGUCGUCACAUUAACAUGAGGAUCACCCAUGUCAAAUAACAUGAGGAUAUGCAUCCUAAUUGGAUGCAGAAGGCAUGGACGACC”, for which the “apparent Kd” value by setting is: under setting [3], 6.72 nM; under setting [4], 5.39 nM.
Take “UCCUUAUCGGUCAGGAUAUACACCCGUUUCUCCUUGUAGAAGGGACAUGAGGAUCACCCAUGUACUGUACAUUU”: the “apparent Kd” value under setting [1] was determined as 30 nM and the “apparent Kd” value under setting [2] was determined as 31 nM.
“GUGAACAUGAGGAUCACCCAUGUAGCUCACUGCCAGUGGCUACAGGAUAUAGCACCUCGAGGGUGCUAGAAGGGUGGCCUAGAA”: the “apparent Kd” value reads like this: under setting [3], 62.9 nM; under setting [4], 16.8 nM.
The matching figures for “AGAUUUGUACAUGAGGAUCACCCAUGUUAAUAGGUGUUUGUCAGAAGGCAUUAAUAGAGAUUUAAUGAGGAUAUGAAUUUACAA”: 58.2 nM and 28.9 nM.
With “GGUGCACGCACAGGAUAUCCGGCGAAGCUCGUCGGAGAAGGGUGACAUGAGGAUCACCCAUGUACGUGCAACCCAGUUUGAGAG”, the “apparent Kd” value runs as follows: under setting [3], 85.2 nM; under setting [4], 31.4 nM.
Regarding “CUGAGUAGUCAGGAUAUGCUGUACAAAAGUACAGCAGAAGGGAUUACAUGAGGAUCACCCAUGUUGUCUUCAUG”, the “apparent Kd” value stood at 160 nM under setting [1] and 316 nM under setting [2].
Turning to “UUGUUGUAUGAAGGAUAUACUUAACAUGAGGAUCACCCAUGUGGUGUUGUGAGUGAGUGAGUUUAGUAGAAGGUCAAUUCUUUU”, the “apparent Kd” value turned out to be 221 nM under setting [1] and 201 nM under setting [2].
The matching figures for “UUGCUACAUGAGGAUCACCCAUGUCAGGAUAUAGUGUAUAGCGUGGAAGCUCUGUCGAUUAGAAGGGACUGUCU”: 23.7 nM and 25.2 nM.
The matching figures for “ACAAGAUCAGGAUAUACAUGAGGAUCACCCAUGUAUAUCCAAAAAGGGCUUUCUACAUGUAGAAGGGAUCUUGU”: 13.4 nM and 13.1 nM.
Consider “GGUGGACAUGAGGAUCACCCAUGUGAGGAUAUCGGCCGGUUCGCGGUGGCUGGCGUCUCGAGAAGGCGCAUAGU”, for which the “apparent Kd” value reads like this: under setting [1], 36.9 nM; under setting [2], 40.2 nM.
The matching figures for “AGGAAGUGAGGAUAUGCAUCAUAUAGUGGACGCUAUAGAAUGUAGAAGGCACAUGAGGAUCACCCAUGUUUAAA”: 30.2 nM and 29.3 nM.
With “CUAGUUGUCGCAGGAUAUGCCCGCUGGUUGGAGGCAGAAGGGUGACACCAAAUAUUAUACAUGAGGAUCACCCAUGUCGCCAGC”, the “apparent Kd” value is, setting by setting: under setting [3], 21.4 nM; under setting [4], 20.6 nM.
Consider “AAAAAACAUGAGGAUCACCCAUGUAAGGAUAUCUAAAAUAAAAGAAAAAUAAAGAAAAGGAGAAGGUACAAGGA”, for which the “apparent Kd” value was determined as 24.5 nM under setting [1] and 35.1 nM under setting [2].
The matching figures for “ACUGUUUGACUCCUCUUAUACAUGAGGAUCACCCAUGUUAUCGAGGAUAUGCAUUAGAGUGUUUAGCAGAAGGCGAUGUAAUUG”: 6.72 nM and 14.4 nM.
The matching figures for “CGAUAUUAUGCAGGAUAUCUCCCUUGAAUGUGGAGAGAAGGGCAUAGGGAGACAUAAGCCUUAUUACAUGAGGAUCACCCAUGU”: 10.3 nM and 9.31 nM.
The matching figures for “AACACUUAAAAGUGAGGCGAUAGGUAGGAUAUACAUGAGGAUCACCCAUGUAUGGGCUAUCUGCGGUAGAAGGACCUCUGGCCC”: 6.44 nM and 8.84 nM.
Regarding “GUAGAGUCAGGAUAUACGAGAUCGAAAGAUCGGCGAUCCAUACAUGAGGAUCACCCAUGUAGAAGGGACUCUAC”, the “apparent Kd” value came to 15.6 nM under setting [1] and 148 nM under setting [2].
The matching figures for “AGCUGGUGACAGCAAGAAACUUCACAUGAGGAUCACCCAUGUAGAAGGCUGUACGGUUACCGUACAGAGGAUAUACAUUGAAGA”: 5.59 nM and 8.63 nM.
The matching figures for “AGAAAGGCAGGAUAUACAUGAGGAUCACCCAUGUUAAGAAAGUGCGAAAGCACAAGAAGUAGAAGGGCCAAGAA”: 23 nM and 21.6 nM.
The matching figures for “ACGUUGUCAGGAUAUCGUUAAUUUAGUUGUUUGUAUUAGUUCGAGAAGGGACAUGAGGAUCACCCAUGUUUGCU”: 24.4 nM and 27.1 nM.
Take “GGGAGUGGAGGGAAUAACAUGAGGAUCACCCAUGUAUGGGAGAGAAGGCAGGUUGGAGGGCGAUCUGAGGAUAUUUAGACUCUU”: the “apparent Kd” value under setting [3] is 19.9 nM and the “apparent Kd” value under setting [4] amounted to 13.5 nM.
